Assay outcomes deposited in PubChem by several laboratories.
This is a sample that favours compounds with a hit; in the whole collection about 2.1% have one here.
Wee1 stabilizer = inhibitors of human Wee1 degradation | HeLa Luc-Wee1K328M stability, luciferase luminescence; 100% = proteasome inhibitor MG132 effect | reporter increase, % at 5 µM | 220,000 compounds, 1.2% hits;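 active means activation above the mean of all tested compounds plus 3 SD, set per screening run, cut at about 8.8% in these data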;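 further: cells exposed to compound for 20 h before luminescence read; 0% = DMSO alone and 100% = MG132 at 30 µM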
TNF death inh = TNF-alpha cell death inhibition in Jurkat FADD-/- cells; activation (protection from cell death), % at 10 µM; 220,000 compounds, 0.068% hits; Jurkat FADD-/- TNF necroptosis rescue, ATP luminescence, 24 h; 0 = TNF only, 100 = no-TNF cells;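 active means activation, meaning protection from cell death, of at least 50% relative to plate controls; inactive means activation below 50%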;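 further: necroptosis triggered by 40 ng/mL TNF-alpha added together with compound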
L929 necroptosis = L929 zVAD cell death inhibition; L929 zVAD necroptosis rescue, ATP luminescence, 24 h; with zVAD 60 µM; viability rescue, % at 10 µM; 220,000 compounds, 0.38% hits; AID 1377;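 active means activation, scaled between plate controls, above about 75%, limit read from the data; inactive means activation under that limit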;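 further: 0% = zVAD with DMSO and 100% = DMSO alone without zVAD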
RBBP9 inh = blocks human serine hydrolase RBBP9; recombinant RBBP9, FP-Rh probe fluorescence polarization; inhibition, % at 7.94 µM; 220,000 compounds, 0.2% hits; AID 1515;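 active means inhibition above the campaign mean of all tested compounds plus 3 SD, cut at about 14% in these data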;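 further: plate controls were DMSO wells with RBBP9 for no effect and wells lacking RBBP9 protein for full effect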
Target sequence (O75884 whole entry, looked up): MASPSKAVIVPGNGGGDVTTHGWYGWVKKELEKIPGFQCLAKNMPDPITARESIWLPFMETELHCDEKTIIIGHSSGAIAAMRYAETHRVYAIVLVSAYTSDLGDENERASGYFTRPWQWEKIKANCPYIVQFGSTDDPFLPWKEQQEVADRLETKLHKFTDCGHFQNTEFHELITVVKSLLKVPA
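Material: RBBP9 protein. Amount: RBBP9 at 2.5 µM in dispensed solution, before mixing. Schedule: 30 min then 45 min, 25 °C. Medium: Tris buffer pH 8.0, NaCl, Pluronic. Measured by: fluorescence polarization. Measure: percent inhibition from mP, scaled between DMSO and no-protein wells. Replication: one well per compound.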
m-calpain inh = blocks pig calpain II enzyme activity; purified calpain II, fluorogenic peptide substrate, 30 min; inhibition, % at 16 µM; 220,000 compounds, 0.37% hits;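 active means inhibition above about 50%, limit read from the data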
Pf gametocyte = kills late stage P. falciparum gametocytes; P. falciparum stage V gametocytes, ATP luminescence, 24 h; 150,000 compounds, 0.065% hits; AID 743093; inhibition, % at 10.9 µM;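 active means inhibition above the mean plus 3 SD of compounds within the control limits, set per campaign, cut at about 38% in these data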;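 further: 0% = DMSO wells and 100% = medium only without gametocytes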
Wee1 stab conf = confirmation of human Wee1 degradation inhibitors; shares compounds with Wee1 stabilizer; activation, % at 5 µM; HeLa Luc-Wee1K328M degradation, luminescence; vehicle 0%, proteasome-blocked wells 100%; AID 1410; 1,100 compounds, 4% hits; in the data active means activation above about 8.9%
zVAD necrop conf = confirmed blocker of zVAD induced death in L929 cells; activation (protection from necroptosis), % at 10 µM; AID 463117; shares compounds with L929 necroptosis; L929 zVAD-induced necroptosis rescue, ATP luminescence, 24 h; 760 compounds, 16% hits;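 active means mean protection from necroptosis of at least 50% over duplicate tests; inactive means mean protection below 50%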;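 further: 0% = cells with zVAD alone and 100% = vehicle cells without zVAD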
Starred values were filed as active, the others as inactive; i = inactive; nt = no result shown.

SMILES	Wee1 stabilizer	TNF death inh	L929 necroptosis	RBBP9 inh	m-calpain inh	Pf gametocyte	others
O=c1[nH]c(=O)n(Cc2ccco2)c(O)c1C=NC1CC1	-2	1	0	-3	-14	nt
CC(=O)OC[C@]12CCC(C)=C[C@H]1O[C@@H]1[C@H](O)[C@@H](OC(C)=O)[C@@]2(C)[C@]12CO2	nt	-24	95*	nt	-6	nt	zVAD necrop conf=82*
CCc1ccccc1NC(=O)CNC1CCCCC1	-1	2	-1	3	0	4
O=C(CN1CC=C(c2ccccc2)CC1)Nc1cc(Cl)ccc1Cl	1	0	1	4	9	-7
O=C1NC(=O)N(c2cccc(Cl)c2)C(=O)/C1=C\c1ccc(Sc2nc3ccccc3[nH]2)o1	11*	11	2	-163	-30	-34
Clc1ccc(COC(Cn2ccnc2)c2ccc(Cl)cc2Cl)c(Cl)c1 (stereo unspecified)	1	-3	0	-10	58*	nt
CC1CC(OC(=O)c2ccccc2)CC(C)N1C (stereo unspecified)	3	2	0	7	4	-6
O=C(C(=O)N1CCOCC1)c1cn(Cc2ccc(F)cc2)c2ccccc12	12*	0	0	-6	-13	11	Wee1 stab conf=-2
COc1cc(C=C2C(=O)NC(=O)NC2=O)ccc1OCc1ccc([N+](=O)[O-])cc1	12*	-2	-1	-7	13	-5
Oc1cc2c(cc1O)[C@H]1c3ccccc3CN[C@@H]1CC2	-1	nt	nt	22*	-21	nt
CN1C2CCC1CC(OC(=O)c1ccc([N+](=O)[O-])cc1)C2 (stereo unspecified)	13*	2	1	4	-5	20	Wee1 stab conf=0
O=C(Nc1ccc(Cl)cc1)Nc1nccs1	7	-4	86*	5	-11	-26	zVAD necrop conf=7
O=c1c2ccccc2nc(/C=C/c2ccc(O)cc2)n1-c1cccc(O)c1	12*	-1	2	-8	-28	nt	Wee1 stab conf=0
O=C(/C=C/c1ccc2c(c1)OCO2)c1c(O)n(CCc2ccccc2)c(=O)[nH]c1=O	5	-5	0	1	-33	12
O=C(O)c1nonc1-c1nonc1C(=O)O	18*	0	0	4	16	-7
CC(C)(C)NC(=S)N1CCn2cccc2C1c1cccnc1 (stereo unspecified)	0	2	0	-8	6	nt
COc1ccc(-c2cc(=O)c3c(OC)c(OC)c(OC)cc3o2)cc1	9.3*	-1	32	3	16	nt
CCC(=NCc1cc(OC)cc(OC)c1)c1c(O)n(C)c(=O)n(C)c1=O	2	-2	2	-3	10	-16
O=C(C(=O)N1CCOCC1)c1cn(Cc2ccccc2Cl)c2ccccc12	1	0	2	-7	14	3
CCOC(=O)c1c(C)n(C(C)C)c2ccc(OC(=O)c3ccc(N4C(=O)CCC4=O)cc3)cc12	-1	3	8	-13	-63	3
CC(C)CCOC(=O)c1c(N)n(CC2CCCO2)c2nc3ccccc3nc12 (stereo unspecified)	10*	-7	0	4	i	5
c1ccc2c(CN3CCN(C4CCCCC4)CC3)c[nH]c2c1	11*	0	0	0	10	nt
CC(=O)N1N=C(c2cccnc2)OC1c1ccccc1Cl (stereo unspecified)	1	7	0	5	-18	0
CN1CCN(c2ccc(C(F)(F)F)cc2N)CC1	-2	3	0	-5	11	nt
CCCCN1C(=O)C(C2c3ccccc3C(=O)N2Cc2ccccc2)C(=O)NC1=S (stereo unspecified)	9.9*	-1	0	2	-26	-16
SMILES	Wee1 stabilizer	TNF death inh	L929 necroptosis	RBBP9 inh	m-calpain inh	Pf gametocyte	others
O=P(c1ccccc1)(c1nc2ccccc2s1)N1CCOCC1 (stereo unspecified)	2	-1	1	-5	-35	16
O=C1NC(=O)N(c2ccccc2F)C(=O)/C1=C/c1ccc(Sc2nc3ccccc3[nH]2)o1	1	4	0	-207	12	17
CCOP(=O)(Cc1cc(C(=O)CC)c(C)o1)OCC	5	2	1	-2	-15	5
Cc1nccn1Cc1ccc(Cl)nc1	-1	0	0	-2	-15	9
C=C1C(=O)O[C@@H]2C[C@@H](C)[C@@H]3C=CC(=O)[C@@]3(C)[C@@H](O)[C@H]12	nt	53*	94*	nt	-25	nt
CCN1CCN(c2nc3ccccc3s2)CC1	15*	0	0	-2	-3	nt	Wee1 stab conf=6
NC(=O)c1ccc(C(=O)Nc2ccc([As](=O)(O)O)cc2)cc1	0	2	0	2	5	nt
O=C1CCCC2C3CCCN4CCCC(CN12)C34 (stereo unspecified)	-1	-3	0	-5	11	nt
O=C(/C=C/c1ccccc1)c1c(O)n(CCc2ccccc2)c(=O)[nH]c1=O	-2	-1	83*	-2	-18	12	zVAD necrop conf=1
CSc1nc(N2CCN(C)CC2)c2ccccc2n1	15*	1	0	-5	-28	18	Wee1 stab conf=3
CCCCCn1c(=O)c(C(=O)Nc2nc3ccccc3[nH]2)c(O)c2ccccc21	10*	-10	2	1	-18	24
NC1=NC(=O)C(c2ccccc2)O1 (stereo unspecified)	10*	nt	nt	-5	-18	nt
CCCCCn1c(=O)c(C(=O)Nc2ccccc2Cl)c(O)c2ccccc21	nt	nt	nt	nt	nt	-11
COC(=O)C1=C(c2ccc(F)cc2OCc2ccccc2)C[C@@H]2CC[C@H]1N2C(=O)NCc1ccccc1Cl	nt	nt	nt	nt	nt	-18
CCOCCN1CCN(c2nnc3n2-c2ccc(Cl)cc2C(c2ccccc2Cl)=NC3)CC1	1	-4	0	-14	-6	3
Cc1ccc(-n2c(/C=C/c3ccc4c(c3)OCO4)nc3ccccc3c2=O)cc1	11*	2	-1	1	15	14	Wee1 stab conf=1
c1ccc2c(CN3CCCCCCC3)c[nH]c2c1	-4	-10	1	-9	26	20
CCN(CC)C(=O)c1ccc(NC(=O)c2cccc(F)c2)cc1	8.8*	1	0	-2	-19	7
O=c1c2ccccc2nc(-c2ccc(Cl)cc2Cl)n1-c1nccs1	3	1	0	5	-12	-1
O=C1C=Cc2ccccc2C1=O	-2	-3	0	3	60*	nt
CC(C)(C)NC(=O)C1CC2CCCCC2CN1 (stereo unspecified)	2	0	3	-4	-17	-6
